Measured values: ChEMBL document CHEMBL4270526, “A novel NAE/UAE dual inhibitor LP0040 blocks neddylation and ubiquitination leading to growth inhibition and apoptosis of cancer cells” (Eur J Med Chem, 2018)
pIC50: −log10 of the molar value. Activity calls are given as the source filed them. The rule behind the calls is not given here.

Key:
[1] = biological target: cAMP-dependent protein kinase catalytic subunit alpha (Homo sapiens) (UniProt P17612); test: Inhibition of PKAalpha (unknown origin) at 30 uM relative to control
[2] = tested on: AGS; test: Induction of apoptosis in human AGS cells assessed as necrotic cells at 10 uM after 36 hrs by Annexin-V-FITC/propidium iodide staining based flow cytometry (reference value: 1.01%); assay type: functional
[3] = tested on: AGS; test: Induction of apoptosis in human AGS cells assessed as early apoptotic cells at 10 uM after 36 hrs by Annexin-V-FITC/propidium iodide staining based flow cytometry (reference value: 4.44%); assay type: functional
[4] = tested on: A549; test: Antiproliferative activity against human A549 cells after 48 hrs by CCK8 assay; assay type: functional, cell-based; details: A549, 48 h
Summary of the method: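 Cells seeded at 6 × 10^3 cells/well and left 12 h at 37 °C, 5% CO2. Medium then replaced with serial compound dilutions, bortezomib as positive control. After 48 h, CCK-8 added for 4 h and absorbance read at 450 nm. Three repeats; IC50 from normalized nonlinear regression of inhibition curves.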

[5] = biological target: Tyrosine-protein kinase Lck (Homo sapiens) (UniProt P06239); test: Inhibition of LCK (unknown origin) at 30 uM relative to control
[6] = biological target: T1, NEDD8 activating enzyme (Homo sapiens) (UniProt Q8TBC4+Q13564); test: Inhibition of NAE-mediated CRL neddylation in human AGS cells assessed as increase in p27 level up to 10 uM after 24 hrs by Western blot analysis; assay type: cell-based
Summary of the method: (§1)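 AGS cells given 2, 4, 6, 8 or 10 μM compound or 0.1% DMSO for 24 h, washed in ice-cold PBS and lysed in RIPA on ice. Equal protein loads run by SDS-PAGE: non-reducing for NEDD8/SUMO/Ub conjugates, reducing for p27, NRF2, CDT1 and cleaved caspase-3. Blotted to PVDF with primary antibody overnight at 4 °C and HRP secondary, ECL detection, densitometry. Three repeats.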

[7] = Antiproliferative activity against HUVEC after 48 hrs by CCK8 assay; assay type: cell-based; details: human, read-out: LC50
[8] = tested on: AGS; test: Synergistic antiproliferative activity against human AGS cells assessed as combination index constant at 1.25 uM after 48 hrs in presence of 10 nM BTZ by CCK8 assay; assay type: functional
Summary of the method: (§2)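 AGS cells at 6×10^3/well attached for 12 h, then exposed for 48 h to compound, bortezomib, or both at set concentrations. CCK-8 added for 4 h, then OD read at 450 nm. Inhibition rates E used for q = E(combo)/(E1+E2−E1×E2). Triplicate experiments.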

[9] = biological target: T1, NEDD8 activating enzyme (Homo sapiens); test: Inhibition of NAE in human AGS cells assessed as reduction in Uba3-NEDD8 conjugation level after 24 hrs by Western blot analysis; assay type: cell-based; summary of the method: as §1
[10] = tested on: AGS; test: Induction of apoptosis in human AGS cells assessed as necrotic cells at 6 uM after 36 hrs by Annexin-V-FITC/propidium iodide staining based flow cytometry (reference value: 1.01%); assay type: functional
[11] = biological target: Inhibitor of nuclear factor kappa-B kinase subunit beta (Homo sapiens) (UniProt O14920); test: Inhibition of IKKB (unknown origin) at 30 uM relative to control
[12] = tested on: AGS; test: Induction of apoptosis in human AGS cells assessed as late apoptotic cells at 8 uM after 36 hrs by Annexin-V-FITC/propidium iodide staining based flow cytometry (reference value: 1.71%); assay type: functional
[13] = tested on: AGS; test: Cell cycle arrest in human AGS cells assessed as accumulation at G1 phase at 4 uM after 4 to 48 hrs by propidium iodide staining based flow cytometry (reference value: 22.82%); assay type: functional
Summary of the method: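 AGS cells seeded at 1 × 10^5/well and attached 24 h at 37 °C, 5% CO2. Exposed to 4 μM compound for varying times, then fixed in 70% ethanol at −20 °C overnight. Stained with PI/RNase buffer 15–20 min in the dark; 20000 cells per sample read by flow cytometry (488 nm excitation, FL-3 630 nm). Three repeats.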

[14] = Antiproliferative activity against HEK293T cells after 48 hrs by CCK8 assay; assay type: cell-based, HEK-293T; details: human, read-out: LC50
[15] = biological target: Protein kinase C alpha type (Homo sapiens) (UniProt P17252); test: Inhibition of PKCalpha (unknown origin) at 30 uM relative to control
[16] = tested on: AGS; test: Inhibition of UAE in human AGS cells assessed as reduction in Ubc10-Ub conjugation level at 2 to 10 uM after 24 hrs by Western blot analysis; assay type: cell-based
Summary of the method: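 AGS cells (Ham's F12/10% FBS) exposed to 2, 4, 6, 8 or 10 µM compound, or 0.1% DMSO, for 24 h. RIPA lysates of equal protein run on non-reducing SDS-PAGE. Western blot for Ubc10-Ub or USE1-Ub, with densitometry. Three repeats.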

[17] = biological target: Cyclin-dependent kinase 2/cyclin E1 (Homo sapiens) (UniProt P24864+P24941); test: Inhibition of CDK2/cyclin E (unknown origin) at 30 uM relative to control; assay type: protein-complex assay
[18] = Selectivity index, ratio of IC50 for HUVEC to IC50 for human AGS cells; assay type: toxicity; details: HUVEC versus AGS cells, read-out: Ratio IC50
[19] = biological target: RAC-alpha serine/threonine-protein kinase (Homo sapiens) (UniProt P31749); test: Inhibition of AKT (unknown origin) at 30 uM relative to control
[20] = biological target: Serine/threonine-protein kinase Chk1 (Homo sapiens) (UniProt O14757); test: Inhibition of CHK1 (unknown origin) at 30 uM relative to control
[21] = tested on: AGS; test: Synergistic antiproliferative activity against human AGS cells assessed as combination index constant at 1 uM after 48 hrs in presence of 10 nM BTZ by CCK8 assay; assay type: functional; summary of the method: as §2
[22] = tested on: AGS; test: Synergistic antiproliferative activity against human AGS cells assessed as combination index constant at 1.5 uM after 48 hrs in presence of 7.5 nM BTZ by CCK8 assay; assay type: functional; summary of the method: as §2
[23] = tested on: AGS; test: Synergistic antiproliferative activity against human AGS cells assessed as combination index constant at 1.5 uM after 48 hrs in presence of 10 nM BTZ by CCK8 assay; assay type: functional; summary of the method: as §2
[24] = biological target: Serine/threonine-protein kinase B-raf (Homo sapiens) (UniProt P15056); test: Inhibition of B-raf (unknown origin) at 30 uM relative to control
[25] = biological target: T1, NEDD8 activating enzyme (Homo sapiens); test: Inhibition of NAE-mediated CRL neddylation in human AGS cells assessed as increase in CDT1 level up to 10 uM after 24 hrs by Western blot analysis; assay type: cell-based; summary of the method: as §1
[26] = tested on: AGS; test: Synergistic antiproliferative activity against human AGS cells assessed as combination index constant at 1 uM after 48 hrs in presence of 7.5 nM BTZ by CCK8 assay; assay type: functional; summary of the method: as §2
[27] = tested on: AGS; test: Induction of apoptosis in human AGS cells assessed as increase in cleaved caspase-3 level up to 10 uM after 24 hrs by Western blot analysis; assay type: functional, cell-based; summary of the method: as §1
[28] = tested on: AGS; test: Induction of apoptosis in human AGS cells assessed as live cells at 10 uM after 36 hrs by Annexin-V-FITC/propidium iodide staining based flow cytometry (reference value: 92.84%); assay type: functional
[29] = tested on: AGS; test: Induction of apoptosis in human AGS cells assessed as late apoptotic cells at 10 uM after 36 hrs by Annexin-V-FITC/propidium iodide staining based flow cytometry (reference value: 1.71%); assay type: functional

Chain of Serine/threonine-protein kinase Chk1 (Homo sapiens) (O14757 whole entry): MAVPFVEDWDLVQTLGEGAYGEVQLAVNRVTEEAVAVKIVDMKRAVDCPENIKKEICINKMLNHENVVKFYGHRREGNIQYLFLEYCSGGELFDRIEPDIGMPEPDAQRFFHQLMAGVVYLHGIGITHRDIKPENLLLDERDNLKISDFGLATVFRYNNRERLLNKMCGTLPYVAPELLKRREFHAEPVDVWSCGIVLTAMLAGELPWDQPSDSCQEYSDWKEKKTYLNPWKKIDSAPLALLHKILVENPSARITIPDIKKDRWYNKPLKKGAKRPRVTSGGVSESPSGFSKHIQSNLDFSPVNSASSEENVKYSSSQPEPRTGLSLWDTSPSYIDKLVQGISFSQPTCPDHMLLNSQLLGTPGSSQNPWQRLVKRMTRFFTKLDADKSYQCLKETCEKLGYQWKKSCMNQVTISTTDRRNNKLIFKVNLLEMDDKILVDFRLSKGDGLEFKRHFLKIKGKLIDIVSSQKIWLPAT
Chain of RAC-alpha serine/threonine-protein kinase (Homo sapiens) (P31749 whole entry): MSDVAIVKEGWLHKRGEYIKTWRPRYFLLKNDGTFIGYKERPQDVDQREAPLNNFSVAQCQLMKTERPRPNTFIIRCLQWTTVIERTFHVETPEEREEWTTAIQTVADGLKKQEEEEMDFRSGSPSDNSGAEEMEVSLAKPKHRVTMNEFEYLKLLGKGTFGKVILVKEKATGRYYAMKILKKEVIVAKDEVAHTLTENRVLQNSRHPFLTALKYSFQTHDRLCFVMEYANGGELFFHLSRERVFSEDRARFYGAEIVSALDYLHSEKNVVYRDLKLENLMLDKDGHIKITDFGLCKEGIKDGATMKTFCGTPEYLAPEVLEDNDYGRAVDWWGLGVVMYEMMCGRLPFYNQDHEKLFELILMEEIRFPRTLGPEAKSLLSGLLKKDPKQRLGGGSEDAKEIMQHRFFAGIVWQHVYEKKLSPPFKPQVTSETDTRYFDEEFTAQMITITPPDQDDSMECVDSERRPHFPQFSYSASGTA
Chain of Serine/threonine-protein kinase B-raf (Homo sapiens) (P15056 whole entry): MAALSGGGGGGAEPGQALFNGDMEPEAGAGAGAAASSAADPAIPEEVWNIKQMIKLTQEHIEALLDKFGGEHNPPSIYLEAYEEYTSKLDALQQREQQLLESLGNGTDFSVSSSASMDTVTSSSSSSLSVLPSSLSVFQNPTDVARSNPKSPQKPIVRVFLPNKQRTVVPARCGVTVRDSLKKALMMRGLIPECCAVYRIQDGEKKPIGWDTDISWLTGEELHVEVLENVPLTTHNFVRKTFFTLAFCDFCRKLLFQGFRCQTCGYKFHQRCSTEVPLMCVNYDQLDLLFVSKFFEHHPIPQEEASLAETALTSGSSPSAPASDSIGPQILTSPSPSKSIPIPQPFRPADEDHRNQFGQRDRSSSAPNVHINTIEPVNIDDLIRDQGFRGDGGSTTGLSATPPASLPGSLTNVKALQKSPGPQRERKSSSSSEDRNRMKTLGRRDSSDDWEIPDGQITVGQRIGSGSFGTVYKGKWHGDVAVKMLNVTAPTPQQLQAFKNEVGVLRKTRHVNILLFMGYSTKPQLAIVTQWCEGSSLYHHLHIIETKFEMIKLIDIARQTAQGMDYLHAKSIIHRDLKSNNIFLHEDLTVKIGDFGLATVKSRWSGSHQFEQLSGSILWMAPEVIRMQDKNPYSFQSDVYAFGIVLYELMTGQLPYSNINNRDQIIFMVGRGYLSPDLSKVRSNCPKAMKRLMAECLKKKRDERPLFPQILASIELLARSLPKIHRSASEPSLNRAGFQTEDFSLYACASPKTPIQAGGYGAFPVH
Chain of Tyrosine-protein kinase Lck (Homo sapiens) (P06239 2-509 limits assumed): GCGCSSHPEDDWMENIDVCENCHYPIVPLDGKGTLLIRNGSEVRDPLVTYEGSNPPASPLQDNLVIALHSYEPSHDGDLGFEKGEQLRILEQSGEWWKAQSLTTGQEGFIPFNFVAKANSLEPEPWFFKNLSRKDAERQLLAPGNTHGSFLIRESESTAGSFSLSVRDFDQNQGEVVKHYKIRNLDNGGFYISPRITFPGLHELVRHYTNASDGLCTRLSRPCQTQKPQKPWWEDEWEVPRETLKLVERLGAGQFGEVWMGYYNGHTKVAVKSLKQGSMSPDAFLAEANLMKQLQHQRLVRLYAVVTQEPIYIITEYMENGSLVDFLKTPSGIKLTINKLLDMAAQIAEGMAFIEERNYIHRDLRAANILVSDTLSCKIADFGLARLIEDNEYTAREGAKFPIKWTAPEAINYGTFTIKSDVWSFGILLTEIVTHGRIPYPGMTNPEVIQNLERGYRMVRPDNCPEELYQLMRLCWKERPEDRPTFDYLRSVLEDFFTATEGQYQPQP
Chain of Inhibitor of nuclear factor kappa-B kinase subunit beta (Homo sapiens) (O14920 whole entry): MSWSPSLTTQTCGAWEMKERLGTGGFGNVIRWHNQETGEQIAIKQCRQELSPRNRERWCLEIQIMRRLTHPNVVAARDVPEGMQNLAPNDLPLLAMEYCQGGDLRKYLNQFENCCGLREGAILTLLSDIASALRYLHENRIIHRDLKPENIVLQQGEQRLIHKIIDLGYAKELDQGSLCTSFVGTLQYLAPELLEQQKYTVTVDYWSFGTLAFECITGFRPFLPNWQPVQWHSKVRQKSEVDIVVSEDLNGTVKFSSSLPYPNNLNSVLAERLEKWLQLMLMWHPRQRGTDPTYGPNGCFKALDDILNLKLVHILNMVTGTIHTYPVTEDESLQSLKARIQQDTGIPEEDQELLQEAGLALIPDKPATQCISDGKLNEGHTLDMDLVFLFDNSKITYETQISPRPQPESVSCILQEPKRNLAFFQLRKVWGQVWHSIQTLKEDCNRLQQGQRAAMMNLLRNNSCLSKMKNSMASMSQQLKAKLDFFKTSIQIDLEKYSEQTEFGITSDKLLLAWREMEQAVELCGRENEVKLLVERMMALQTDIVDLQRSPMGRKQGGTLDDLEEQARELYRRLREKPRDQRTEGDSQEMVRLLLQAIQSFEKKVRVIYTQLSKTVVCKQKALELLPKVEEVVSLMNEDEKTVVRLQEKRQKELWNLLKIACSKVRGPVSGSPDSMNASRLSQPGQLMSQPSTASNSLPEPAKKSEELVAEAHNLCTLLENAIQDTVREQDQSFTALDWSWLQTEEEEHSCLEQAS

SMILES: O=c1cc(-c2ccc(-c3ccccc3)cc2)c2ccc(N3CCC(NCCc4ccccc4)CC3)cc2o1
- inhibition [1]: 5.17%
- Activity [2]: 9.14%
- Activity [3]: 38.71%
- pIC50 [4]: 5.67
- inhibition [5]: -2.51%
- inhibition [6]: Active
- CC50 at 48 h [7]: 10.7 µM
- CI [8]: 1.75
- inhibition [9]: Dose-dependent effect
- Activity [10]: 3.33%
- inhibition [11]: 1.07%
- Activity [12]: 35.01%
- Activity [13]: 48.88%
- CC50 at 48 h [14]: 12.9 µM
- inhibition [15]: 11.5%
- inhibition [16]: Active
- inhibition [17]: 4.57%
- selectivity ratio [18]: 14 to 18
- inhibition [19]: 9.87%
- inhibition [20]: 1.01%
- CI [21]: 1.14
- CI [22]: 1.05
- CI [23]: 1.35
- inhibition [24]: 1.75%
- inhibition [25]: Active
- CI [26]: 1.13
- Activity [27]: Active
- Activity [28]: 7.4%
- Activity [29]: 44.73%
